Measurements of several laboratories.
Lines come from different studies, so protocols differ.
Read-out: cell growth or viability

SMILES | cell line | assay | conditions | measurement | result
CC[C@H](C)[C@H](N)C(=O)O[C@]1(CC)C(=O)OCc2c1cc1n(c2=O)Cc2cc3cc4c(cc3nc2-1)OCO4 | HCT-116 | MTT |  | IC50 | 0.064 µM
C=CC(=O)Nc1cc(Nc2nccc(-c3cn(C)c4ccccc34)n2)c(OC)cc1N(C)CCN(C)C | PC-9 |  | 72 h | IC50 | 0.008 µM
COc1cccc2c1C(=O)c1c(O)c3c(c(O)c1C2=O)C[C@@](O)(C(=O)CO)C[C@@H]3O[C@H]1C[C@H](N)[C@H](O)[C@H](C)O1 | SK-OV-3 |  | 48 h | IC50 | 1.2 mg/L
CC[C@@]1(OC(=O)C(C)c2cccc(C(=O)c3ccccc3)c2)C(=O)OCc2c1cc1n(c2=O)Cc2cc3cc4c(cc3nc2-1)OCO4 (some centres unmarked) | HCT-116 | MTT |  | IC50 | 0.302 µM
CC(C)C[C@@H]1NC(=O)[C@H](Cc2ccccc2)NC(=O)[C@H](CCCCN)NC(=O)[C@H](CC(C)C)NC(=O)[C@H](C(C)C)NC1=O | HCT-116 | thymidine uptake | 10 µM, 72 h | inhibition | 0%
N.N.[Cl][Pt][Cl] | HCT-116 |  | 24 h | IC50 | 35.6 µM
CC[C@@]1(OC(=O)C(C)c2ccc(CC(C)C)cc2)C(=O)OCc2c1cc1n(c2=O)Cc2cc3cc4c(cc3nc2-1)OCO4 (some centres unmarked) | HCT-116 | MTT |  | IC50 | > 5 µM
CC1=C(O)C(=O)C=C2C1=CC=C1[C@@]2(C)CC[C@@]2(C)[C@@H]3C[C@](C)(C(=O)O)CC[C@]3(C)CC[C@]12C | AGS | MTT | 48 h | IC50 | 0.39 µM
CCCc1cc(=O)n2nc(NCc3c(F)cc(Cl)cc3F)c(C#N)c2[nH]1 | U-87 MG | ATP luminescence | 72 h | IC50 | > 50 µM
Cc1cc(N(CCO)CCO)ccc1C(=O)O | SN12K1 |  |  | IC50 | > 10 mg/L
Cc1cccc2c(CNCC3(N4CCCC4)COC3)c[nH]c12 | U-87 MG |  | 30 µM, 48 h | viability | 3.42%
COc1cc2c(c3c1C(=O)C[C@@H](c1ccccc1)O3)[C@H]1[C@@H](O2)OC(C)(C)[C@@H]1OC(C)=O | Raji | MTS | 72 h | IC50 | > 10 µM
Cc1cc(N(CCO)CCO)ccc1C=O | SN12K1 |  |  | IC50 | > 10 mg/L
CN[C@@H]1C[C@H]2O[C@@](C)([C@@H]1OC)n1c3ccccc3c3c4c(c5c6ccccc6n2c5c31)C(=O)NC4 | SHP77 | MTT |  | IC50 | 0.016 µM
